Screening data deposited in PubChem by The Scripps Research Institute Molecular Screening Center.
Hits are enriched below; roughly 2.3% of the tested compounds scored in any of these assays.
OXTR agonist = activates the human oxytocin receptor; P30559; CHO-OTR cells, Fluo-8 calcium fluorescence; normalized: DMSO 0%, oxytocin 100%; activation, % at 3 µM; actives 0.32% (n = 320,000); AID 2435;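 active means activation above the mean of all tested compounds plus 3 SD, cutoff set per screening run, cut at about 20% in these data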;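 further: peak over basal fluorescence ratio from a 100 s FLIPR kinetic read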
TAAR1 antag = antagonists of human TAAR1 | Q96RJ0 | CHO RD-HGA16 TAAR1, Fluo-8 calcium fluorescence, antagonist | inhibition, % at 3 µM | actives 1.5% (n = 360,000) | AID 624466;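 active means inhibition above a per-plate cutoff, the mean inhibition of test compounds on that plate plus 3 SD, cut at about 49% in these data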
Target sequence (Q96RJ0 whole entry, looked up): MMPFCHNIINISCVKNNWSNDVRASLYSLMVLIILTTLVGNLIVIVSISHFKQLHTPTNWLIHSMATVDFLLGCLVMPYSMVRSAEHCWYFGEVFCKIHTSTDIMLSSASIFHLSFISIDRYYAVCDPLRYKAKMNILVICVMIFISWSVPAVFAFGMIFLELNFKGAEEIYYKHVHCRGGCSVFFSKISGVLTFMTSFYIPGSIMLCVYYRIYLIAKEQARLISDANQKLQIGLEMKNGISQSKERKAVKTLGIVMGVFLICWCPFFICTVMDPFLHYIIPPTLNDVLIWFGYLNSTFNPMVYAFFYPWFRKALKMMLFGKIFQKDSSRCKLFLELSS
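test system = CHO RD-HGA16 cells bearing hTAAR1 | replication = singlicate | controls = DMSO-only wells and EC80 β-PEA-stimulated wells | reagent = EC80 β-phenethylamine stimulus | read-out basis = percent inhibition of PEA-evoked calcium signal, max/basal emission ratio | schedule = seeding 17-24 h prior, 75-min 37 °C, 30-min RT dye loading | signal = kinetic Fluo-8 calcium fluorescence measurement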
TAAR1 agonist = agonists of human TAAR1; CHO RD-HGA16 TAAR1, Fluo-8 calcium fluorescence; vehicle wells 0%, saturating PEA agonist 100%; activation, % at 3 µM; actives 0.99% (n = 360,000);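 active means activation above the mean activation of all test compounds in the run plus 3 SD, cut at about 38% in these data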
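Test system: RD-HGA16 (CHO) cells co-expressing Gα16 and hTAAR1; dosing: one-point dosing at 3 µM (nominal); timing: 17-24 h seeding, 75 min 37 °C dye, 30 min RT; signal: kinetic Fluo-8 calcium fluorescence; read-out basis: % activation relative to PEA EC100 response; controls: DMSO and PEA EC100; replicates: n 1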
V1R ag counter = counter-screen for oxytocin receptor agonists: human V1a receptor agonists | CHO-V1R cells, Fluo-8 calcium fluorescence, agonist mode; 0% DMSO, 100% 3 nM vasopressin | actives 0.25% (n = 320,000) | activation, % at 3 µM;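 active means activation above the mean activation of all tested compounds plus 3 SD, per screening run, cut at about 20% in these data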;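 further: signal is peak over basal fluorescence ratio across a 100 second FLIPR read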
Target sequence (P37288 whole entry, looked up): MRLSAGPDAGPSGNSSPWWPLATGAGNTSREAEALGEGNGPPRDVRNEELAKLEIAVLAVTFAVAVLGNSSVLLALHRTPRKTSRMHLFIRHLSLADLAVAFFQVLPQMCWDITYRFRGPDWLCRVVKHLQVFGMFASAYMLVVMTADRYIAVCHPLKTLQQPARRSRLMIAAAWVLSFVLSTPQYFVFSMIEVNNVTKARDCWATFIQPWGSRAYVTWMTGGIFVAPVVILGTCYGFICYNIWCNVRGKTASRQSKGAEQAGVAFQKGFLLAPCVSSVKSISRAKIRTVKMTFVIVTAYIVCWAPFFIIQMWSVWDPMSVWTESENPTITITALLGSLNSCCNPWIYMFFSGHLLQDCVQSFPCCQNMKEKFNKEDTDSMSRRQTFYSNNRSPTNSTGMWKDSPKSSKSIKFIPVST
OXTR potentiate = potentiates the human oxytocin receptor response; CHO-OTR cells, Fluo-8 calcium fluorescence, potentiator mode; 0% = oxytocin EC15, 100% = EC100; actives 0.061% (n = 320,000); P30559; activation, % at 3 µM;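 active means activation above that plate's cutoff, the mean activation of tested compounds plus 3 SD, cut at about 6.6% in these data, passing the limit was not always enough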
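Assay system: CHO cell line stably expressing human OTR. Reagent: EC15 oxytocin agonist. Dosing: single dose, 3.0 µM nominal final compound concentration. Timing: compound 6 min at room temperature before oxytocin, 100 s read. Signal: kinetic Fluo-8 calcium fluorescence. Controls: oxytocin EC15 low and EC100 high.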
nonsel antag count = nonselective antagonist in TAAR1 antagonist counter-screen. shares compounds with TAAR1 antag. counterscreen cell line, calcium fluorescence, antagonist mode. inhibition, % at 3 µM. actives 77% (n = 2,400); in the data active means inhibition above about 22%;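 further: CHO-Ga16 host cells stimulated with ATP at an EC80 level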
TAAR1 ant conf = human TAAR1 antagonism, confirmed. inhibition, % at 3 µM. shares compounds with TAAR1 antag. TAAR1-expressing cells, fluorescence antagonist read-out. actives 40% (n = 2,400); in the data active means inhibition above about 49%;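 further: CHO-Ga16 host cells challenged with agonist PEA near its EC80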
Ga16 nonsel ag = nonselective Ga16 agonism, counter-screen; shares compounds with TAAR1 antag; Ga16-expressing cells, calcium fluorescence, agonist counterscreen; activation, % at 3 µM; actives 18% (n = 2,400); in the data active means activation above about 12%
TAAR1 ag counter = activates human TAAR1 in antagonist counter-screen | shares compounds with TAAR1 antag | hTAAR1 cell line, fluorescence activation, agonist mode | activation, % at 3 µM | actives 2% (n = 2,400); in the data active means activation above about 37%;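 further: CHO cells stably expressing TAAR1 with calcium dye readout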
Hits are given with their value; 0 = inactive; - = not tested or not shown.

SMILES | OXTR agonist | TAAR1 antag | TAAR1 agonist | V1R ag counter | OXTR potentiate | nonsel antag count | TAAR1 ant conf | Ga16 nonsel ag | TAAR1 ag counter
CC(=O)[C@@]1(O)CC[C@H]2[C@@H]3CC=C4C[C@@H](O)CC[C@]4(C)[C@H]3CC[C@@]21C | 0 | 0 | 0 | 0 | 0 | - | - | - | -
COc1ccc(-n2nnnc2C(c2ccccc2OC(F)(F)F)N2CCC(n3c(=O)[nH]c4ccccc43)CC2)cc1 (stereo unspecified) | - | 0 | 0 | - | - | - | - | - | -
COC(=O)C1=C(c2ccccc2OCc2ccccc2)C[C@@H]2CC[C@H]1N2C(=O)NCc1cccc(F)c1 | 0 | 0 | 0 | 0 | 0 | - | - | - | -
CCCCn1nnnc1C(CCSC)N1CCC(n2c(=O)[nH]c3ccccc32)CC1 (stereo unspecified) | - | 65 | 0 | - | - | 29 | 54 | 0 | 0
CCCCn1nnnc1C(C1CC1)N1CCC(n2c(=O)[nH]c3ccccc32)CC1 (stereo unspecified) | - | 73 | 0 | - | - | 24 | 0 | 0 | 0
O=P(Nc1cccc(F)c1)(Oc1ccccc1F)Oc1ccccc1F | 0 | 90 | 0 | 0 | 0 | 29 | 67 | 0 | 0
CCCCn1nnnc1C(C1CC1)N1CCC2(CC1)C(=O)NCN2c1ccccc1 (stereo unspecified) | - | 0 | 0 | - | - | - | - | - | -
COC(=O)C1=C(c2ccc(F)cc2OCc2ccccc2)C[C@@H]2CC[C@H]1N2C(=O)NCc1cccc(OC)c1 | 0 | 74 | 0 | 0 | 0 | 29 | 0 | 0 | 0
COc1cc2c(cc1OC)C1C(=O)c3ccc4c(c3OC1CO2)CC(C(C)C)O4 (stereo unspecified) | - | 0 | 0 | - | - | - | - | - | -
CCC(c1nnnn1-c1ccc(OC)cc1)N1CCC(n2c(=O)[nH]c3ccccc32)CC1 (stereo unspecified) | - | 0 | 0 | - | - | - | - | - | -
Cc1ccc2nc(-c3ccc(CN4CCC(n5nnc6ccccc65)CC4)cc3)c(-c3ccccc3)nc2c1 | - | 75 | 0 | - | - | 27 | 0 | 0 | 0
COc1ccc(-n2c(/C=C/c3ccc(O)cc3)nc3ccccc3c2=O)cc1 | 0 | 66 | 0 | 0 | 0 | 30 | 0 | 0 | 0
FCCN(CCF)c1cccc(Cl)c1 | 0 | 0 | 0 | 0 | 0 | - | - | - | -
CCOC(=O)C1=C(N)OC2=C(C(=O)CCC2)C12C(=O)N1c3c(ccc(C)c32)C(C)=CC1(C)C (stereo unspecified) | 0 | 0 | 0 | 0 | 0 | - | - | - | -
COc1ccc(-n2nnnc2C(CCc2ccccc2)N2CCC(n3c(=O)[nH]c4ccccc43)CC2)cc1 (stereo unspecified) | - | 57 | 0 | - | - | 0 | 0 | 0 | 0
COC(=O)C1=C(c2ccc(F)cc2OCc2ccccc2)C[C@@H]2CC[C@H]1N2C(=O)NCCOc1ccccc1 | 0 | 69 | 0 | 0 | 0 | 0 | 0 | 13 | 0
COC(=O)C1=C(c2ccc(F)cc2OCc2ccccc2)C[C@@H]2CC[C@H]1N2C(=O)NCCOc1ccc(OC)cc1 | 0 | 59 | 0 | 0 | 0 | 0 | 0 | 0 | 0
CC[C@H](C)/C=C(C)/C=C/C1=CC2=C(Cl)C(=O)[C@](C)(OC(C)=O)C(=O)C2=CO1 | 0 | - | - | 0 | 0 | - | - | - | -
COC(=O)C1=C(c2ccc(F)cc2OCc2ccccc2)C[C@@H]2CC[C@H]1N2C(=O)NCc1ccc(OC)cc1 | 0 | 62 | 0 | 0 | 0 | 0 | 0 | 0 | 0
COc1cccc(NP(=O)(Oc2ccc(Cl)cc2)Oc2ccc(Cl)cc2)c1 | 0 | 59 | 0 | 0 | 0 | 0 | 0 | 0 | 0
COc1ccc2c(c1)CC1(CN2C)C(=O)NC(=O)N(CCc2ccccc2)C1=O (stereo unspecified) | 0 | 0 | 0 | 0 | 0 | - | - | - | -
CCC(C)N1C(=O)NC(=O)C2(Cc3c(ccc4ccccc34)N(C)C2)C1=O (stereo unspecified) | 0 | 56 | 0 | 0 | 0 | 33 | 52 | 0 | 0
O=c1cccc2n1CC1CNCC2C1 (stereo unspecified) | 0 | 0 | 0 | 0 | 0 | - | - | - | -
Cc1nc2ccccc2c(=O)n1-c1ccc(-c2ccccc2)cc1 | 0 | 50 | 0 | 0 | 0 | 23 | 0 | 0 | 0
CCCCn1nnnc1C(CCc1ccccc1)N1CCC(n2c(=O)[nH]c3ccccc32)CC1 (stereo unspecified) | - | 67 | 0 | - | - | 0 | 0 | 0 | 0
SMILES | OXTR agonist | TAAR1 antag | TAAR1 agonist | V1R ag counter | OXTR potentiate | nonsel antag count | TAAR1 ant conf | Ga16 nonsel ag | TAAR1 ag counter
COc1ccc(-n2c(/C=C/c3ccc(O)c(OC)c3)nc3ccccc3c2=O)cc1 | 0 | 59 | 0 | 0 | 0 | 29 | 0 | 0 | 0
O=C(NCCN1CCC2(CC1)C(=O)NCN2c1ccccc1)c1ccc(F)cc1F | - | 0 | 0 | - | - | - | - | - | -
O=C1NC(=O)C(Cc2ccccc2)(Cc2ccccc2)C(=O)N1Cc1ccccc1 | - | 60 | 0 | - | - | 0 | 0 | 0 | 0
Cc1ccc2nc(-c3ccc(CN4CCC(n5c(=O)[nH]c6ccccc65)CC4)cc3)c(-c3ccccc3)nc2c1 | - | 0 | 0 | - | - | - | - | - | -
O=c1[nH]c2ccccc2n1C1CCN(C(c2ccnc3ccccc23)c2nnnn2-c2ccc3c(c2)OCCO3)CC1 (stereo unspecified) | - | 66 | 0 | - | - | 0 | 0 | 13 | 48
COc1ccc2nc(-c3ccc(CN4CCC(n5nnc6ccccc65)CC4)cc3)c(-c3ccccc3)nc2c1 | - | 50 | 0 | - | - | 0 | 0 | 0 | 0
CC1(C)CC(CCNCc2ccc3c(c2)OCO3)(Cc2ccccc2)CCO1 (stereo unspecified) | 0 | 0 | 0 | 0 | 0 | - | - | - | -
O=C(c1cccs1)N1CCC(C(=O)O)(c2ccccc2)CC1 | - | 0 | 0 | - | - | - | - | - | -
COc1cccc(C(c2nnnn2-c2c(C)cccc2C)N2CCC(n3c(=O)[nH]c4ccccc43)CC2)c1OC (stereo unspecified) | - | 0 | 0 | - | - | - | - | - | -
CCOC(=O)CC(SP1(=S)OCC2(CCCCC2)CO1)C(=O)OCC (stereo unspecified) | - | 58 | 0 | - | - | 0 | 0 | 0 | 0
S=P(N1CCOCC1)(N1CC1)N1CC1 | - | 0 | 0 | - | - | - | - | - | -
CCC(c1nnnn1Cc1ccccc1)N1CCC(n2c(=O)[nH]c3ccccc32)CC1 (stereo unspecified) | - | 72 | 0 | - | - | 35 | 56 | 0 | 0
COC(=O)C1=C(c2ccc(C(C)=O)cc2)C[C@@H]2CC[C@H]1N2C(=O)N1CCC(C)CC1 | 0 | 0 | 0 | 0 | 0 | - | - | - | -
CCOP(=S)(OCC)SCCSCC | 0 | 0 | 0 | 0 | 0 | - | - | - | -
